# What was measured:
# [1] = biological target: T1, Sodium- and chloride-dependent GABA transporter 1 (Mus musculus, UniProt P31648); experiment: Inhibition of mouse GAT1 expressed in HEK293 cells assessed as reduction in [3H]GABA uptake preincubated for 25 mins followed by [3H]GABA addition measured after 4 mins by liquid scintillation counting analysis; assay type: cell-based
# Procedure, shortened: (§1)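 HEK293 cells stably expressing the mouse GAT subtype (about 200000 cells) preincubated with compound for 25 min at 25 °C in the dark with shaking. Then 8 nM [3H]GABA plus 32 nM unlabeled GABA (final) added for 4 min. Stopped by filtration; filter radioactivity by scintillation counting. Photoisomerized 10 mM DMSO-d6 stocks (photostationary state, Z/E ratio by 1H NMR) diluted protected from light; non-irradiated stock tested in parallel.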
# GABA transporter 4 = biological target: T2, GABA transporter 4 (Mus musculus, UniProt P31650); experiment: Inhibition of mouse GAT4 expressed in HEK293 cells assessed as reduction in [3H]GABA uptake preincubated for 25 mins followed by [3H]GABA addition measured after 4 mins by liquid scintillation counting analysis; assay type: cell-based; procedure, shortened: as §1
# T2 sequence (P31650 whole entry): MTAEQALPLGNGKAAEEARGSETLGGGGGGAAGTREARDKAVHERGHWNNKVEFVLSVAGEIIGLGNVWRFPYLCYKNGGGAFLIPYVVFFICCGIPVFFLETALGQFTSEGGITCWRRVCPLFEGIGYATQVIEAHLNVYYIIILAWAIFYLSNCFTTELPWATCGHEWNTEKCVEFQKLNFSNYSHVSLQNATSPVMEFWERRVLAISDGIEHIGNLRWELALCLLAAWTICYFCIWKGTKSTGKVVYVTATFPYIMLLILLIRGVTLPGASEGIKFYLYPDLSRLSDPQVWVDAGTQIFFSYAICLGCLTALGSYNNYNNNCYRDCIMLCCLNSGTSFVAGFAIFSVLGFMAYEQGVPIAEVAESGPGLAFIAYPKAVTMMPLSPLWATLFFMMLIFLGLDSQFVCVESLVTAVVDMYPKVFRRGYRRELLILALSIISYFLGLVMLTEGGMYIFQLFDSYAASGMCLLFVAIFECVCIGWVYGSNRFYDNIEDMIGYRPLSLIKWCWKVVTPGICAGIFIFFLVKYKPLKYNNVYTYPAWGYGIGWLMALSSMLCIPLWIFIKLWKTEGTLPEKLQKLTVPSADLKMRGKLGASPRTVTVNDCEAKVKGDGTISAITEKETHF
# [2] = biological target: T1, Sodium- and chloride-dependent GABA transporter 1; experiment: Inhibition of mouse GAT1 expressed in HEK293 cells assessed as reduction in [3H]GABA uptake; assay type: cell-based
# [3] = biological target: Sodium- and chloride-dependent GABA transporter 1 (Mus musculus) (UniProt P31648); experiment: Inhibition of GAT1 in C57BL/6N mouse dentate gyrus granule cells assessed as induction of tonic GABAA receptor-mediated current response by measuring shift in holding current amplitude at 10 uM by Whole cell voltage-clamp method
# Procedure, shortened: (§2)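 Acute 350 μm coronal dorsal hippocampal slices from mice, recovered 30 min at 34 °C then ≥30 min at room temperature in carbogenated saline (pH 7.4). Superfused at room temperature with NBQX 5 μM, APV 50 μM, CGP 55845 5 μM. Granule cell whole-cell voltage clamp at −70 mV. Compound bath-applied; activated form made by 340 nm UV for 10 min on 10 mM stock just before addition; bicuculline methiodide 20 μM.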
# [4] = biological target: T1, Sodium- and chloride-dependent GABA transporter 1; experiment: Inhibition of mouse GAT1 expressed in HEK293 cells assessed as reduction in [3H]GABA uptake preincubated cells with photoirradiated compound for 25 mins followed by [3H]GABA addition measured after 4 mins by liquid scintillation counting method; assay type: cell-based; procedure, shortened: as §1
# [5] = Half life of thermal relaxation of compound in pH 7.4 DMSO-d6/phosphate-buffer using photoirradiated compound at 10 uM incubated in dark by UV/vis-spectroscopy; assay type: physicochemical; settings: pH 7.4, 10 µM
# [6] = Half life of thermal relaxation of compound in pH 7.4 DMSO-d6/phosphate-buffer using photoirradiated compound at 25 uM incubated in dark by UV/vis-spectroscopy; assay type: physicochemical; settings: pH 7.4, 25 µM
# [7] = Half life of thermal relaxation of compound in pH 7.4 DMSO-d6/phosphate-buffer using photoirradiated compound at 20 uM incubated in dark by UV/vis-spectroscopy; assay type: physicochemical; settings: pH 7.4, 20 µM
# [8] = Half life of thermal relaxation of compound in pH 7.4 DMSO-d6/phosphate-buffer using photoirradiated compound at 50 uM incubated in dark by UV/vis-spectroscopy; assay type: physicochemical; settings: pH 7.4, 50 µM
# [9] = biological target: Sodium- and chloride-dependent GABA transporter 1 (Mus musculus) (UniProt P31648); experiment: Inhibition of GAT1 in C57BL/6N mouse dentate gyrus granule cells assessed as induction of tonic GABAA receptor-mediated current response by measuring shift in holding current amplitude using UV-activated compound at 10 uM by Whole cell voltage-clamp method; procedure, shortened: as §2
# [10] = biological target: T3, GABA transporter 4 (Mus musculus) (UniProt P31650); experiment: Inhibition of mouse GAT4 expressed in HEK293 cells assessed as reduction in [3H]GABA uptake by measuring remaining [3H]GABA uptake levels preincubated cells with photoirradiated compound at 100 uM for 25 mins followed by [3H]GABA addition measured after 4 mins by liquid scintillation counting method relative to control; assay type: cell-based
# T3 sequence (whole entry): T2 sequence (P31650 whole entry)
# [11] = system: GABA transporter 2, Slc6a13 (Mus musculus); experiment: Inhibition of mouse GAT3 expressed in HEK293 cells assessed as reduction in [3H]GABA uptake by measuring remaining [3H]GABA uptake levels preincubated cells with photoirradiated compound at 100 uM for 25 mins followed by [3H]GABA addition measured after 4 mins by liquid scintillation counting …
# [12] = system: betaine/GABA transporter BGT1, Slc6a12 (Mus musculus); experiment: Inhibition of mouse GAT2 expressed in HEK293 cells assessed as reduction in [3H]GABA uptake by measuring remaining [3H]GABA uptake levels preincubated cells with photoirradiated compound at 100 uM for 25 mins followed by [3H]GABA addition measured after 4 mins by liquid scintillation counting …
# [13] = biological target: Sodium- and chloride-dependent GABA transporter 1 (Mus musculus) (UniProt P31648); experiment: Inhibition of GAT1 in C57BL/6N mouse dentate gyrus granule cells assessed as induction of tonic GABAA receptor-mediated current response by measuring shift in holding current amplitude using UV-activated compound at 10 uM in presence of GABAA receptor blocker bicuculline methiodide by Whole cell voltage-clamp method; procedure, shortened: as §2
compound,measurement,setting,value
O=C(O)[C@@H]1CCCN(CCC#Cc2ccc(/N=N/c3ccccc3)cc2)C1,IC50,[1],0.417 µM
same,IC50,GABA transporter 4,10 to 100 µM
O=C(O)C1CCCN(CC/C=C/c2cccc(/N=N/c3ccccc3)c2)C1 (stereo unspecified),IC50,[1],38 µM
O=C(O)C1CCCN(CCC/C=C/c2cccc(/N=N/c3ccccc3)c2)C1 (stereo unspecified),IC50,[1],38 µM
O=C(O)C1CCCN(CCC/C=C/c2ccc(/N=N/c3ccccc3)cc2)C1 (stereo unspecified),IC50,[1],5.75 µM
O=C(O)C1CCCN(CCC#Cc2ccc(/N=N/c3ccccc3)cc2)C1 (stereo unspecified),IC50,[1],0.646 µM
O=C(O)C1CCCN(CCC#Cc2cccc(/N=N/c3ccccc3)c2)C1 (stereo unspecified),IC50,[1],32.4 µM
O=C(O)C1CCCN(CC/C=C/c2ccc(/N=N/c3cccc4ccccc34)cc2)C1 (stereo unspecified),IC50,[1],8.71 µM
O=C(O)C1CCCN(CC/C=C/c2ccccc2-c2ccccc2)C1 (stereo unspecified),IC50,[2],0.162 µM
O=C(O)[C@@H]1CCCN(CCC#Cc2cccc(/N=N/c3cccc4ccccc34)c2)C1,IC50,[1],4.27 µM
same,IC50,GABA transporter 4,10 to 100 µM
O=C(O)C1CCCN(CCCC#Cc2cccc(/N=N/c3cccc4ccccc34)c2)C1 (stereo unspecified),IC50,[1],12.3 µM
O=C(O)C1CCCN(CCC/C=C/c2cccc(/N=N/c3cccc4ccccc34)c2)C1 (stereo unspecified),IC50,[1],19.5 µM
O=C(O)C1CCCN(CCCC#Cc2cccc(/N=N/c3ccccc3)c2)C1 (stereo unspecified),IC50,[1],14.5 µM
O=C(O)C1CCCN(CCC/C=C/c2ccc(/N=N/c3cccc4ccccc34)cc2)C1 (stereo unspecified),IC50,[1],6.46 µM
O=C(O)C1CCCN(CCCC#Cc2ccc(/N=N/c3cccc4ccccc34)cc2)C1 (stereo unspecified),IC50,[1],3.02 µM
O=C(O)[C@@H]1CCCN(CCC#Cc2ccc(/N=N/c3cccc4ccccc34)cc2)C1,IC50,[1],0.0977 µM
same,IC50,GABA transporter 4,10 to 100 µM
O=C(O)C1CCCN(CCC#Cc2cccc(/N=N/c3cccc4ccccc34)c2)C1 (stereo unspecified),IC50,[1],6.46 µM
O=C(O)C1CCCN(CCC#Cc2ccccc2-c2ccccc2)C1 (stereo unspecified),IC50,[2],0.1 µM
O=C(O)C1CCCN(CCCC#Cc2ccc(/N=N/c3ccccc3)cc2)C1 (stereo unspecified),IC50,[1],7.59 µM
O=C(O)C1CCCN(CC/C=C/c2ccc(/N=N/c3ccccc3)cc2)C1 (stereo unspecified),IC50,[1],10 µM
O=C(O)C1CCCN(CCC#Cc2ccc(/N=N/c3cccc4ccccc34)cc2)C1 (stereo unspecified),IC50,[1],0.126 µM
O=C(O)[C@@H]1CCCN(CCC#Cc2cccc(/N=N/c3ccccc3)c2)C1,IC50,[1],22.4 µM
same,Activity,[3],-0.22 pA
same,IC50,GABA transporter 4,10 to 100 µM
O=C(O)C1CCCN(CC/C=C/c2cccc(/N=N/c3cccc4ccccc34)c2)C1 (stereo unspecified),IC50,[1],12.3 µM
O=C(O)C1CCCN(CCCC#Cc2ccc(N=Nc3cccc4ccccc34)cc2)C1 (mixture of isomers),IC50,[4],4.9 µM
same,t1/2,[5],4.3 h
O=C(O)C1CCCN(CCC#Cc2ccc(N=Nc3ccccc3)cc2)C1 (mixture of isomers),IC50,[4],2.57 µM
same,t1/2,[6],115 h
O=C(O)C1CCCN(CCCC#Cc2cccc(N=Nc3ccccc3)c2)C1 (mixture of isomers),IC50,[4],4.07 µM
same,t1/2,[7],360 h
O=C(O)C1CCCN(CCCC=Cc2ccc(N=Nc3ccccc3)cc2)C1 (mixture of isomers),IC50,[4],23.4 µM
same,t1/2,[8],45.6 h
O=C(O)C1CCCN(CCC#Cc2cccc(N=Nc3cccc4ccccc34)c2)C1 (mixture of isomers),IC50,[4],1.95 µM
same,t1/2,[7],18 h
O=C(O)C1CCCN(CCCC=Cc2cccc(N=Nc3ccccc3)c2)C1 (mixture of isomers),IC50,[4],25.1 µM
same,t1/2,[7],288 h
O=C(O)C1CCCN(CCCC#Cc2ccc(N=Nc3ccccc3)cc2)C1 (mixture of isomers),IC50,[4],25.7 µM
same,t1/2,[6],163 h
O=C(O)C1CCCN(CCC=Cc2cccc(N=Nc3cccc4ccccc34)c2)C1 (mixture of isomers),IC50,[4],5.89 µM
same,t1/2,[7],22 h
O=C(O)C1CCCN(CCC#Cc2ccc(N=Nc3cccc4ccccc34)cc2)C1 (mixture of isomers),IC50,[4],0.229 µM
same,t1/2,[5],3.4 h
O=C(O)[C@@H]1CCCN(CCC#Cc2cccc(N=Nc3ccccc3)c2)C1 (mixture of isomers),IC50,[4],0.417 µM
same,Activity,[9],-25.3 pA
same,Activity,[10],57%
same,Activity,[11],60%
same,Activity,[12],76%
same,Activity,[13],-1.84 pA
O=C(O)[C@@H]1CCCN(CCC#Cc2ccc(N=Nc3ccccc3)cc2)C1 (mixture of isomers),IC50,[4],1.45 µM
O=C(O)[C@@H]1CCCN(CCC#Cc2ccc(N=Nc3cccc4ccccc34)cc2)C1 (mixture of isomers),IC50,[4],0.182 µM
O=C(O)C1CCCN(CCCC=Cc2ccc(N=Nc3cccc4ccccc34)cc2)C1 (mixture of isomers),IC50,[4],6.17 µM
same,t1/2,[5],1.5 h
O=C(O)C1CCCN(CCCC=Cc2cccc(N=Nc3cccc4ccccc34)c2)C1 (mixture of isomers),IC50,[4],10 µM
same,t1/2,[7],11 h
O=C(O)C1CCCN(CCC=Cc2ccc(N=Nc3cccc4ccccc34)cc2)C1 (mixture of isomers),IC50,[4],7.41 µM
same,t1/2,[5],1.2 h
O=C(O)C1CCCN(CCCC#Cc2cccc(N=Nc3cccc4ccccc34)c2)C1 (mixture of isomers),IC50,[4],13.8 µM
same,t1/2,[7],43.2 h
O=C(O)C1CCCN(CCC=Cc2ccc(N=Nc3ccccc3)cc2)C1 (mixture of isomers),IC50,[4],37.2 µM
same,t1/2,[8],26.4 h
O=C(O)[C@@H]1CCCN(CCC#Cc2cccc(N=Nc3cccc4ccccc34)c2)C1 (mixture of isomers),IC50,[4],1 µM
O=C(O)C1CCCN(CCC=Cc2cccc(N=Nc3ccccc3)c2)C1 (mixture of isomers),IC50,[4],4.79 µM
same,t1/2,[6],312 h

# Source: ChEMBL document CHEMBL4130630 (J Med Chem, 2018)
